Laboratory results as given in ChEMBL document CHEMBL1157206 (Bioorg Med Chem, 2008).

Experiments:
DLD-1 = test: Cytotoxicity against human DLD1 cells by resazurin reduction test; assay type: functional, cell-based
Method in brief: (§1)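 Cells seeded at 5 × 10³ per well and allowed to adhere 16 h. Compounds are made up from DMSO stocks, with DMSO held at 0.5% (v/v) at every concentration, and added as a 4× solution in MEM. Continuous exposure lasts 48 h. Resazurin at 25 µg/mL in MEM without serum or phenol red is then given for 1 h at 37 °C, 5% CO₂. Fluorescence is read at ex 530/em 590 nm. IC50 comes from the blank-subtracted concentration–response curve, expressed as percent of control wells.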

PC-3 = test: Cytotoxicity against human PC3 cells by resazurin reduction test; assay type: functional, cell-based; method in brief: as §1
[1] = Cytotoxicity against human primary fibroblasts by resazurin reduction test; assay type: cell-based; settings: Fibroblast; method in brief: as §1
L929 [2] = test: Effect on oxidative stress in mouse L929 cells assessed as glutathione depletion at 50 uM after 4 hrs; assay type: functional
Method in brief: (§2)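 L929 cells seeded at 5 × 10³ per well and grown 48 h to about 90% confluence. Treatment runs in HBSS/15 mM Hepes pH 7.4 for 4 h at 37 °C. Cells are then washed and incubated 15 min with 7.5 µM monochlorobimane before the fluorescence read. Depletion counts as significant below 80% of control. Positive control is 100 µM diethylmaleate.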

MCF7 = test: Cytotoxicity against human MCF7 cells by resazurin reduction test; assay type: functional, cell-based; method in brief: as §1
[3] = Cytotoxicity against human M4Beu cells by resazurin reduction test; assay type: functional, cell-based; method in brief: as §1
PA-1 = test: Cytotoxicity against human PA1 cells by resazurin reduction test; assay type: functional, cell-based; method in brief: as §1
A549 = test: Cytotoxicity against human A549 cells by resazurin reduction test; assay type: functional, cell-based; method in brief: as §1
L929 [4] = test: Growth inhibition in mouse L929 cells after 48 hrs; assay type: functional; set-up: concentration or dose not given beside the values
L929 [5] = test: Effect on oxidative stress in mouse L929 cells assessed as ROS production at 6.25 uM after 4 hrs by 2',7'-dichlorofluorescein-diacetate assay; assay type: functional
Method in brief: (§3)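 L929 cells seeded at 5 × 10³ per well and grown 48 h to about 90% confluence. Cells are loaded with 20 µM DCFH-DA in HBSS/15 mM Hepes pH 7.4 for 1 h at 37 °C, washed, then treated in the same buffer at 37 °C. Fluorescence is read after 4 h at 485/530 nm and expressed as percent of control. Above 150% counts as significant; 100 µM tert-butyl hydroperoxide serves as positive control.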

L929 [6] = test: Effect on oxidative stress in mouse L929 cells assessed as ROS production at 12.5 uM after 4 hrs by 2',7'-dichlorofluorescein-diacetate assay; assay type: functional; method in brief: as §3
L929 [7] = test: Effect on oxidative stress in mouse L929 cells assessed as cytolysis at 50 uM after 4 hrs by calcein-AM assay; assay type: functional
Method in brief: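 L929 cells seeded at 5 × 10³ per well and grown 48 h to about 90% confluence. Cells are washed with HBSS/Hepes, then exposed 4 h at 37 °C in complete medium with 0.5% DMSO vehicle, in triplicate. Tween 80 is the lysis control. Detached cells are checked by microscopy, then 4 µM calcein-AM is added for 1 h and read at ex 485/em 530 nm. Percent intact cells = (sample − 100%-lysis background)/(vehicle − background) × 100.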

L929 [8] = test: Effect on oxidative stress in mouse L929 cells assessed as glutathione depletion at 6.25 uM after 4 hrs; assay type: functional; method in brief: as §2
L929 [9] = test: Effect on oxidative stress in mouse L929 cells assessed as ROS production at 25 uM after 4 hrs by 2',7'-dichlorofluorescein-diacetate assay; assay type: functional; method in brief: as §3

CC(=O)OC[C@H]1O[C@@H](NC(=O)CCNC(=O)CCCc2ccc(N(CCCl)CCCl)cc2)[C@H](F)[C@@H](OC(C)=O)[C@@H]1OC(C)=O
IC50 (DLD-1): 11 µM | IC50 (PC-3): 3.7 µM | IC50 [1]: 7 µM | Activity (L929 [2]): <=80% | IC50 (MCF7): 13 µM | IC50 [3]: 15 µM | IC50 (PA-1): 0.24 µM | IC50 (A549): 9.2 µM | inhibition (INH) (L929 [4]): 50%

CC(=O)OC[C@H]1O[C@@H](Oc2ccc(NC(=O)CNC(=O)CCCc3ccc(N(CCCl)CCCl)cc3)cc2)[C@H](F)[C@@H](OC(C)=O)[C@@H]1OC(C)=O
IC50 (DLD-1): 6 µM | IC50 (PC-3): 8 µM | IC50 [1]: 16 µM | IC50 (MCF7): 14 µM | IC50 [3]: 14 µM | IC50 (PA-1): 1.6 µM | IC50 (A549): 10 µM | inhibition (INH) (L929 [4]): 40%

CC(=O)OC[C@H]1O[C@@H](NC(=O)CCCNC(=O)CCCc2ccc(N(CCCl)CCCl)cc2)[C@H](F)[C@@H](OC(C)=O)[C@@H]1OC(C)=O
IC50 (DLD-1): 9 µM | IC50 (PC-3): 3 µM | IC50 [1]: 4.1 µM | IC50 (MCF7): 12 µM | IC50 [3]: 9 µM | IC50 (PA-1): 0.27 µM | IC50 (A549): 13 µM | inhibition (INH) (L929 [4]): 50% | Activity (L929 [5]): >=150%

CC(=O)OC[C@H]1O[C@@H](NC(=O)NCCCc2ccc(N(CCCl)CCCl)cc2)[C@H](F)[C@@H](OC(C)=O)[C@@H]1OC(C)=O
IC50 (DLD-1): 7 µM | IC50 (PC-3): 4 µM | IC50 [1]: 13 µM | IC50 (MCF7): 26.4 µM | IC50 [3]: 27 µM | Activity (L929 [6]): >=150% | IC50 (PA-1): 0.6 µM | IC50 (A549): 8 µM | inhibition (INH) (L929 [4]): 40%

CC(=O)OC[C@H]1O[C@@H](NC(=O)c2ccc(NC(=O)CCCc3ccc(N(CCCl)CCCl)cc3)cc2)[C@H](F)[C@@H](OC(C)=O)[C@@H]1OC(C)=O
IC50 (DLD-1): 3 µM | IC50 (PC-3): 1.4 µM | IC50 [1]: 4 µM | Activity (L929 [2]): <=80% | IC50 (MCF7): 5 µM | Activity (L929 [7]): <=80% | IC50 [3]: 7 µM | IC50 (PA-1): 0.3 µM | IC50 (A549): 2.7 µM | inhibition (INH) (L929 [4]): 50%

CC(=O)OC[C@H]1O[C@@H](Oc2ccc(NC(=O)CCCc3ccc(N(CCCl)CCCl)cc3)cc2)[C@H](F)[C@@H](OC(C)=O)[C@@H]1OC(C)=O
IC50 (DLD-1): 10 µM | IC50 (PC-3): 11 µM | IC50 [1]: > 50 µM | Activity (L929 [8]): <=80% | IC50 (MCF7): 26 µM | IC50 [3]: > 50 µM | IC50 (PA-1): 0.76 µM | IC50 (A549): 1.9 µM

CC(=O)OC[C@H]1O[C@@H](NC(=O)CNC(=O)CCCc2ccc(N(CCCl)CCCl)cc2)[C@H](F)[C@@H](OC(C)=O)[C@@H]1OC(C)=O
IC50 (DLD-1): 4 µM | IC50 (PC-3): 10 µM | IC50 [1]: 4.1 µM | Activity (L929 [9]): >=150% | IC50 (MCF7): 8 µM | IC50 [3]: 6.8 µM | IC50 (PA-1): 1 µM | IC50 (A549): 5 µM | inhibition (INH) (L929 [4]): 70%

CC(=O)OC[C@H]1O[C@@H](NC(=O)CCCc2ccc(N(CCCl)CCCl)cc2)[C@H](F)[C@@H](OC(C)=O)[C@@H]1OC(C)=O
IC50 (DLD-1): 7.1 µM | IC50 (PC-3): 4.4 µM | IC50 [1]: 11 µM | IC50 (MCF7): 27 µM | IC50 [3]: 27 µM | IC50 (PA-1): 1.3 µM | IC50 (A549): 5.4 µM

O=C(O)CCCc1ccc(N(CCCl)CCCl)cc1 [CHLORAMBUCIL]
IC50 (DLD-1): 47 µM | IC50 [1]: 99 µM | Activity (L929 [8]): <=80% | IC50 (MCF7): > 100 µM | IC50 [3]: > 100 µM | IC50 (PA-1): 2.8 µM | IC50 (A549): 43 µM | inhibition (INH) (L929 [4]): 30% | Activity (L929 [5]): >=150%
